Results taken from PMC11605122 (Nature Communications, 2024).

Legend:
cumulative food intake = type: in vivo, mouse; details: DIO mice, H + G49, 72 h, versus vehicle
body weight, HFD-fed = type: in vivo, mouse
[1] = system: primary mouse hepatocytes; experiment: FGF21 release and gene expression in primary hepatocytes; type: cell-based; details: 500 nM G49, 16 h
How it was run: (§1)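 Primary hepatocytes came from non-fasted male C57BL/6J mice fed HFD for 12 weeks, with or without in vivo treatment, by two-step collagenase perfusion. Cells were spun at 60 × g, purified on isotonic Percoll (1:1) at 230 × g and seeded on collagen. They were cultured 24 h at 37 °C, 5% CO2 before exposure to the test compound.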

plasma adiponectin = type: in vivo, mouse; details: DIO mice, 24 h post-injection
How it was run: (§2)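 Plasma ALT was read with Reflotron strips and plasma TGs by colorimetric assay. Serum FGF21 and plasma adiponectin and insulin were measured by ELISA.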

[2] = system: POMC neurons, arcuate nucleus; experiment: cFos-positive POMC neurons in ARC; type: in vivo, mouse; details: DIO mice
How it was run: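 Brain slices were blocked 2 h at RT in PBS with 1% BSA and 0.1% Triton X-100. They were incubated overnight at 4 °C with anti-POMC and anti-c-Fos, then with secondary antibodies in 1% BSA/PBS for 2 h at RT, protected from light.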

BAT, eWAT, iWAT = experiment: UCP1 and TH protein; type: in vivo, mouse
TUNEL analysis of eWAT = type: in vivo, mouse; details: 6 h post-G49
How it was run: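 Paraffin-embedded eWAT sections were stained with a fluorimetric DeadEnd TUNEL kit, mounted in fluorescent medium and imaged by confocal microscopy.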

BAT explants = experiment: OCR in BAT explants; type: in vivo, mouse; details: BAT explants of mice treated with G49 for 3 days
How it was run: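 BAT explants came from DIO mice given test compound or vehicle for 72 h. OCR was run as a Seahorse Mito Stress assay with 2 µM oligomycin A, 2 µM FCCP, then 10 µM rotenone plus 10 µM antimycin. OCR (pmol/min) came from O2 tension over time.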

liver histology = type: in vivo, mouse; details: DIO mice
[3] = peptide concentration in plasma; type: in vivo, mouse; details: DIO mice, 24 h post-injection, 100 nmol/kg s.c., n = 5; cAMP bioassay
How it was run: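 Plasma activity was read in a cAMP assay on CHO cells expressing human GLP-1R, in HBSS pH 7.4 with 25 mM HEPES, 0.1% BSA and 0.5 mM IBMX. Serial dilutions were run in duplicate for 30 min at RT with HTRF detection. Standards were reference peptide spiked into 0.2% (final) naïve plasma. Sample ratio = sample EC50/reference EC50; concentration = known top concentration/ratio.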

plasma insulin = type: in vivo, mouse; details: DIO mice
How it was run: as §2

plasma ALT = type: in vivo, mouse; details: DIO mice
How it was run: as §2

blood glucose = type: in vivo, mouse
How it was run: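 DIO mice were fed 60%-fat HFD from 8 weeks of age, for 12 weeks (males) or 24 weeks (females); one male cohort was housed at 30 °C. The test compound was given s.c. every 2 days in 50 mM sodium phosphate/300 mM mannitol pH 6.9. Glucose and ketone bodies were read in tail-vein blood.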

[4] = system: primary mouse hepatocytes; experiment: insulin-induced AKT Ser473 phosphorylation in hepatocytes; type: cell-based; details: pre-treatment with G49
How it was run: as §1

[5] = system: eWAT stromal vascular fraction; experiment: immune cell populations in eWAT SVF; type: in vivo, mouse
How it was run: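 eWAT was digested, stopped with EDTA, filtered at 100 µm and red cells lysed in ACK. The SVF was stained 20 min at RT in FACS buffer (1 mM EDTA, 25 mM HEPES, 1% FBS in PBS) with a panel including CD45, CD11b, F4/80, Ly6G, CD11c, CD206, SiglecF, T/NK markers and IL-4, or isotype controls. Acquisition was on a FACSCanto II.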

eWAT and iWAT weight = type: in vivo, mouse
brown adipocytes = brown adipocytes treated with serum of G49-treated mice; type: cell-based, mouse; details: serum from mice receiving G49 for 72 h
How it was run: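 Brown preadipocytes were immortalised by retroviral SV40 Large T (20% FBS, 8 μg/mL polybrene, 48 h) at 70–80% confluence. Differentiation began with 2 days in induction medium (0.5 μM dexamethasone, 0.5 mM IBMX, indomethacin, 1 μM rosiglitazone).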

[6] = MRI body composition, total/visceral fat, lean mass; type: in vivo, mouse
plasma FFAs = type: in vivo, mouse; details: for plasma FFA elevation: DIO mice
[7] = liver-to-body weight ratio; type: in vivo, mouse; details: DIO mice, G49, 6 h

peptide plasma level [3]: 121.7 ± 12.88 nM
Sequence: HSQGTFTSDYSKYLEEEAVRLFIC (40 kDa PEG) WLMNT-amide acetate salt [G49]
inhibition of cumulative food intake (cumulative food intake): 28.30 ± 2.61% | body weight (body weight, HFD-fed; Adipoq−/− DIO mice, G49, 3–7 days): body weight stabilized in the period of 3–7 days in Adipoq^−/− mice | body weight (body weight, HFD-fed; DIO female mice, G49, 1 week): Body weight loss in the absence of a reduction in cumulative food intake | body weight (body weight, HFD-fed; DIO mice, G49 + Ex9-39 + GCGRant): failed to decrease body weight in the presence of both antagonists | body weight loss (body weight, HFD-fed; DIO mice, G49 without ATGLi, 72 h): 11.8 ± 0.51% | body weight loss (body weight, HFD-fed; DIO mice, G49 without antagonist, day 7 (antagonist experiment)): 23.2 ± 1.45% | body weight (body weight, HFD-fed; FGF21Alb-KO mice, HFD, G49, 3–7 days): body weight stabilized in G49-treated FGF21^Alb-KO mice in the period of 3–7 days | body weight (body weight, HFD-fed; UCP1−/− mice, HFD, G49, beyond 72 h): did not lose weight beyond this time-point | effect in lean mice (body weight, HFD-fed; lean mice, G49): mild and changes were found only in the short-term body weight loss, the early lipolytic response and the reduction of eWAT | body weight loss (body weight, HFD-fed; male DIO mice, G49 20 nmol/kg, 1 week): 6.9 ± 0.89% | body weight loss (body weight, HFD-fed; male mice, normal cycle, G49, 1 week): 16.1 ± 0.72% | body weight loss (body weight, HFD-fed; male mice, reversed light/dark cycle, G49, 1 week): 20.1 ± 0.49% | FGF21 release and Sir2 expression [1]: increased FGF21 levels released to the culture medium and Sir2 expression | plasma adiponectin, early (plasma adiponectin): increase in adiponectin was observed as early as 24 h post-injection | activated POMC neurons, 1 week ([2]; G49, 1 week): percentage of activated POMC neurons was reduced | cFos-positive POMC neurons, early ([2]; G49, after first injection): increase in cFos-positive POMC neurons | UCP1 protein (BAT, eWAT, iWAT; Adipoq−/− mice, G49): no increase in UCP1 protein levels was found | UCP1 expression in BAT (BAT, eWAT, iWAT; DIO mice, G49 + ATGLi, 72 h): suppression of G49 effects on UCP1 expression and BAT temperature | UCP1 protein in BAT (BAT, eWAT, iWAT; DIO mice, G49 + GCGRant): did not present an increase in UCP1 protein levels | UCP1 and TH protein in BAT (BAT, eWAT, iWAT; DIO mice, G49, 1 week): increase in thermogenic-related genes (Cpt1b, Dio2, CoxIVi1, Ucp1, Th, Fgf21) and protein levels of UCP1 and TH in BAT | UCP1 protein in BAT (BAT, eWAT, iWAT; FGF21Alb-KO mice, G49, 1 week): a lower effect of G49 in increasing in UCP1 protein levels in BAT | UCP1 protein in BAT (BAT, eWAT, iWAT; FGF21Alb-KO mice, G49 plus recombinant murine FGF21): markedly increased UCP1 protein levels and BAT temperature | UCP1 and TH protein (BAT, eWAT, iWAT; eWAT, G49, 1 week): higher UCP1 and TH protein content | UCP1 protein (BAT, eWAT, iWAT; iWAT, G49, 1 week): a similar improvement was found | TUNEL positive cells (TUNEL analysis of eWAT): presence of TUNEL positive cells | basal and maximal respiration (BAT explants): increased basal and maximal respiration in BAT explants | hepatic lipid overload (liver histology; G49 + ATGLi, 6 h): absent in mice co-treated with ATGLi | lipid accumulation, liver sections (liver histology; G49, 6 h): an increase in lipid accumulation | plasma insulin (plasma insulin; G49 + ATGLi, 6 h): plasma insulin was partly reduced | peak in insulin secretion (plasma insulin; G49 + Ex9-39, 6 h): Ex9-39 totally abolished this increase | peak in insulin secretion (plasma insulin; G49 + GCGRant, 6 h): partially blocked by the GCGRant | plasma insulin, early (plasma insulin; G49, 6 h): a rise in plasma insulin | ALT elevation (plasma ALT; G49 + GCGRant, 6 h): hepatic lipid overload and ALT elevation were not observed | ALT activity (plasma ALT; G49, 6 h): an increase in lipid accumulation analyzed by H&E and oil-red O staining of liver sections, liver-to-body weight ratio, and alanine aminotransferase (ALT) activity | blood glucose and adiposity (blood glucose; female DIO mice, G49, 1 week): efficacy of G49 in reducing blood glucose and adiposity was also found in female mice | blood glucose and adiposity (blood glucose; male DIO mice at thermoneutrality (30 °C), G49): in male mice housed at thermoneutrality | insulin-induced AKT Ser473 phosphorylation [4]: increased insulin sensitivity manifested by elevations in insulin-induced AKTSer473 phosphorylation | eWAT beiging signature ([5]; DIO mice, G49 + ATGLi, 6 h): absence of the eWAT beiging signature | beige immune signature of SVF ([5]; DIO mice, G49 + GCGRant, 6 h): loss of the beige immune signature of the SVF | Cd206+/Cd11c+ ratio in neutrophils ([5]; SVF of eWAT, G49, 6 h): increased the Cd206^+/Cd11c^+ ratio | M2 and M1 macrophages ([5]; SVF of eWAT, G49, 6 h): increase in M2 (Cd206^+) subpopulation, concomitantly with a decrease in M1 (Cd11c^+) cells | eosinophils (SiglecF+/Cd11b+/Cd11c−) ([5]; SVF of eWAT, G49, 6 h): infiltration of eosinophils | neutrophil infiltration (Cd11b+Ly6g+) ([5]; SVF of eWAT, G49, 6 h): reduction in neutrophil infiltration | fat depots (eWAT, iWAT) (eWAT and iWAT weight; DIO mice, G49 + ATGLi, 72 h): without reduction in fat depots | eWAT and iWAT depots (eWAT and iWAT weight; FGF21Alb-KO mice, G49, 1 week): a partial reduction of eWAT and iWAT depots | Ucp1 mRNA and UCP1 protein (brown adipocytes): increased Ucp1 mRNA and UCP1 protein levels | visceral fat ([6]; Adipoq−/− mice, G49, 1 week, vs Adipoq+/+): lower reduction in visceral fat | total and visceral adiposity ([6]; DIO mice, G49 + GCGRant, 6 h): abolished the acute effects of G49 in reducing total and visceral adiposity at 6 h post-injection | adiposity, fat mass, eWAT and iWAT weight ([6]; DIO mice, G49 with antagonists, alone or in combination, day 7): its administration with antagonists, either alone or in combination, totally blocked this effect | plasma FFA elevation (plasma FFAs; G49 + Ex9-39, 6 h): retained its effect in elevating FFAs in the presence of Ex9-39 | plasma FFA elevation (plasma FFAs; G49 + GCGRant, 6 h): abolished the acute effects of G49 in reducing total and visceral adiposity at 6 h post-injection and FFA elevation | plasma FFAs (plasma FFAs; UCP1−/− mice, G49, 6 h): showed elevations in FFAs (at 6 h) | plasma FFAs (plasma FFAs; irradiated DIO mice, G49, 6 h): the elevation of FFAs was preserved | plasma FFAs (plasma FFAs; lean Gcgr−/− mice, single injection of G49, 1–6 h): did not elevate plasma FFAs at 1–6 h in Gcgr^−/− mice | lipolysis at 6 h and 1 h (plasma FFAs; lean or DIO mice, G49): increased lipolysis at 6 h, but not at 1 h post-injection | liver-to-body weight ratio [7]: an increase in lipid accumulation analyzed by H&E and oil-red O staining of liver sections, liver-to-body weight ratio, and alanine aminotransferase (ALT) activity
